From ChEMBL document CHEMBL4041513, “In silico identification, design and synthesis of novel piperazine-based antiviral agents targeting the hepatitis C virus helicase” (Eur J Med Chem, 2017)
Each block holds one compound with its values, some of them ahead of it. The source made the active and inactive calls. No cut-off for these calls is given here.

Assays:
Hepatitis C virus = assay: Antiviral activity against HCV genotype 1b infected in human HuH5.2 cells with persistent I389luc-ubi-neo/NS3-3'/5.1 replicon after 72 hrs by luciferase reporter gene assay; type: functional, cell-based, Hepacivirus hominis; conditions: Huh-5-2, 72 h
Outline: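 Huh 5-2 cells carrying the genotype 1b I389luc-ubi-neo/NS3-3'/5.1 replicon were seeded at 6 500 cells/well in Geneticin-free DMEM/10% FCS and left overnight. Compounds from DMSO stocks were added in a four-step 1-to-5 series for the first screen or an eight-step 1-to-2 series for dose-response curves, then 72 h at 37 °C. Luciferase luminescence after lysis, as % of untreated controls, gave EC50; mean of ≥2 experiments.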

[1] = Cytotoxicity against human HuH5.2 cells assessed as reduction in cell viability after 72 hrs by MTS assay; type: cell-based, Huh-5-2
Outline: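 Huh 5-2 cells carrying the genotype 1b I389luc-ubi-neo/NS3-3'/5.1 replicon were seeded at 6 500 cells/well in medium without Geneticin one day ahead. Compounds (DMSO stock) were added as 1:5 four-step or 1:2 eight-step dilutions for 72 h at 37 °C.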

[2] = Selectivity index, ratio of CC50 for human HuH5.2 cells to EC50 for HCV genotype 1b infected in human HuH5.2 cells with persistent I389luc-ubi-neo/NS3-3'/5.1 replicon
[3] = Inhibition of HCV NS3 helicase DNA unwinding activity using fluorescent DNA substrate by molecular beacon assay; design: species or system Hepacivirus hominis
Outline: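 Molecular beacon unwinding reaction: 25 mM MOPS pH 6.5, 1.25 mM MgCl2, 5% DMSO, 5 µg/ml BSA, 0.01% Tween20, 0.05 mM DTT, 5 nM fluorescent DNA substrate, 12.5 nM NS3h, 1 mM ATP. Duplicate two-fold dilutions spanned 1 mM to 0.78 µM. Data normalised to no-inhibitor and no-enzyme controls; IC50 from variable-slope Hill fit.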

[4] = Inhibition of DNA oligonucleotide binding to HCV NS3 helicase; design: species or system Hepacivirus hominis
Outline: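 Compounds run in duplicate two-fold series from 1 mM to 0.78 µM; normalised to no-inhibitor and no-enzyme controls; IC50 by variable Hill-slope dose-response fit.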

[5] = Inhibition of HCV NS3 helicase ATP hydrolysis activity in presence of poly(U) RNA; design: species or system Hepacivirus hominis
Outline: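 ATPase run with RNA: 25 mM MOPS pH 6.5, 1.25 mM MgCl2, 15 µM poly(U), 6 nM NS3h, 5 µg/mL BSA, 0.001% Tween 20. Duplicate two-fold compound series from 1 mM to 0.78 µM; normalised to no-inhibitor and no-enzyme controls; IC50 from variable Hill-slope fit. A separate poly(U) titration gave K_RNA, fit assuming unchanged Vmax.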

Hepacivirus hominis [6] = assay: Inhibition of HCV NS3 helicase ATP hydrolysis activity at 1 mM in absence of poly(U) RNA
[7] = Binding affinity to HCV genotype 2A JFH1 protease domain truncated NS3 helicase by fluorescence assay; design: species or system Hepatitis C virus JFH-1
Outline: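 Intrinsic tryptophan fluorescence titration (ex 280 nm, em 340 nm) of NS3h, the JFH1 genotype 2a NS3 helicase domain without protease, at 100 nM, with compound alone as reference. Intensities corrected for dilution and inner-filter effects, then globally fit to a quadratic binding equation for Kd.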

Hepacivirus hominis [8] = assay: Selectivity ratio of inhibition of DNA oligonucleotide binding to HCV NS3 helicase to inhibition of HCV NS3 helicase ATP hydrolysis activity

Structure (SMILES): O=S(=O)(NCCCN1CCN(CCCNS(=O)(=O)c2cccc3cccnc23)CC1)c1cccc2cccnc12
EC50 (Hepatitis C virus): 42.5 µM
EC90 (Hepatitis C virus): > 172 µM
CC50 at 72 h [1]: > 172 µM
Ratio CC50/EC50 [2]: >4
IC50 [3]: > 1000 µM

Structure (SMILES): O=S(=O)(NCCCN1CCN(CCCNS(=O)(=O)c2ccc3ccccc3c2)CC1)c1ccc2ccccc2c1
EC50 (Hepatitis C virus): 4.9 µM
CC50 at 72 h [1]: 49.9 µM
Ratio CC50/EC50 [2]: 10
IC50 [3]: 460 µM

Structure (SMILES): CC(C)(C)c1ccc(S(=O)(=O)NCCCN2CCN(CCCNS(=O)(=O)c3ccc(C(C)(C)C)cc3)CC2)cc1
EC50 (Hepatitis C virus): 8.7 µM
EC90 (Hepatitis C virus): 42.9 µM
CC50 at 72 h [1]: 97.2 µM
Ratio CC50/EC50 [2]: 11.2
IC50 [3]: 310 µM
IC50 [4]: > 1000 µM
IC50 [5]: 590 µM

Structure (SMILES): O=S(=O)(NCCN1CCN(CCNS(=O)(=O)c2ccc3ccccc3c2)CC1)c1ccc2ccccc2c1
EC50 (Hepatitis C virus): 10.6 µM
CC50 at 72 h [1]: > 90.5 µM
Ratio CC50/EC50 [2]: >8.5
IC50 [3]: 690 µM

Structure (SMILES): CC(C)(C)c1ccc(S(=O)(=O)NCCCN2CCN(CCNS(=O)(=O)c3ccc(C(C)(C)C)cc3)CC2)cc1
EC50 (Hepatitis C virus): 1.7 µM
CC50 at 72 h [1]: 5.21 µM
Ratio CC50/EC50 [2]: 3.1
IC50 [3]: 170 µM

Structure (SMILES): CC(C)(C)c1ccc(S(=O)(=O)NCCCN2CCN(CCCNS(=O)(=O)c3ccc(C(F)(F)F)cc3)CC2)cc1
EC50 (Hepatitis C virus): 6.62 µM
EC90 (Hepatitis C virus): 13.8 µM
CC50 at 72 h [1]: 28.7 µM
Ratio CC50/EC50 [2]: 4.3
IC50 [3]: > 1000 µM

Structure (SMILES): CC(C)(C)c1ccc(S(=O)(=O)NCCCN2CCN(CCCNS(=O)(=O)c3ccc(Cl)cc3)CC2)cc1
EC50 (Hepatitis C virus): 2.21 µM
EC90 (Hepatitis C virus): 4.96 µM
CC50 at 72 h [1]: 8.77 µM
Ratio CC50/EC50 [2]: 4
IC50 [3]: 310 µM

Structure (SMILES): O=C(CCNS(=O)(=O)c1ccc(-c2ccccc2)cc1)N1CCN(CCCNS(=O)(=O)c2ccc(-c3ccccc3)cc2)CC1
EC50 (Hepatitis C virus): 3.03 µM
CC50 at 72 h [1]: 66.9 µM
Ratio CC50/EC50 [2]: 22.1
IC50 [3]: > 1000 µM

Structure (SMILES): O=S(=O)(NCCN1CCN(CCNS(=O)(=O)c2ccc(Cl)cc2)CC1)c1ccc(Cl)cc1
EC50 (Hepatitis C virus): > 95.9 µM
CC50 at 72 h [1]: > 95.9 µM
IC50 [3]: 250 µM

Structure (SMILES): O=S(=O)(NCCCN1CCN(CCCNS(=O)(=O)c2ccc(-c3ccccc3)cc2)CC1)c1ccccc1
EC50 (Hepatitis C virus): 4 µM
CC50 at 72 h [1]: 14 µM
Ratio CC50/EC50 [2]: 3.5
IC50 [3]: > 1000 µM

Structure (SMILES): O=S(=O)(NCCCN1CCN(CCCNS(=O)(=O)c2ccc(C(F)(F)F)cc2)CC1)c1ccc(C(F)(F)F)cc1
EC50 (Hepatitis C virus): 6.5 µM
CC50 at 72 h [1]: > 162 µM
Ratio CC50/EC50 [2]: >25
IC50 [3]: > 1000 µM

Structure (SMILES): O=S(=O)(NCCCCN1CCN(CCCCNS(=O)(=O)c2ccc(Cl)cc2)CC1)c1ccc(Cl)cc1
EC50 (Hepatitis C virus): 66.7 µM
EC90 (Hepatitis C virus): 164 µM
CC50 at 72 h [1]: > 173 µM
Ratio CC50/EC50 [2]: >2.5
IC50 [3]: 790 µM

Structure (SMILES): CC(C)(C)c1ccc(S(=O)(=O)NCCCN2CCN(CCCNS(=O)(=O)c3ccc(-c4ccccc4)cc3)CC2)cc1
EC50 (Hepatitis C virus): 1.3 µM
EC90 (Hepatitis C virus): 3.05 µM
CC50 at 72 h [1]: 4.78 µM
Ratio CC50/EC50 [2]: 3.7
IC50 [3]: 90 µM
IC50 [4]: 200 µM
IC50 [5]: 21 µM
inhibition (Hepacivirus hominis [6]): inactive
Kd [7]: 0.57 µM
Selectivity ratio (Hepacivirus hominis [8]): 10

Structure (SMILES): O=S(=O)(NCCCN1CCN(CCCNS(=O)(=O)c2ccc(-c3ccccc3)cc2)CC1)c1ccc(-c2ccccc2)cc1
EC50 (Hepatitis C virus): 1.2 µM
CC50 at 72 h [1]: 4.9 µM
Ratio CC50/EC50 [2]: 3.9
IC50 [3]: 630 µM

Structure (SMILES): CCOC(=O)c1ccc(S(=O)(=O)NCCCN2CCN(CCCNS(=O)(=O)c3ccc(C(=O)OCC)cc3)CC2)cc1
EC50 (Hepatitis C virus): 56.2 µM
CC50 at 72 h [1]: > 160 µM
Ratio CC50/EC50 [2]: >2.8
IC50 [3]: > 1000 µM

Structure (SMILES): CC(C)(C)c1ccc(S(=O)(=O)NCCCN2CCN(C(=O)CCNS(=O)(=O)c3ccc(C(C)(C)C)cc3)CC2)cc1
EC50 (Hepatitis C virus): 3.84 µM
CC50 at 72 h [1]: 20.8 µM
Ratio CC50/EC50 [2]: 5.4
IC50 [3]: > 1000 µM

Structure (SMILES): O=S(=O)(NCCCN1CCN(CCCNS(=O)(=O)c2ccc(Cl)cc2)CC1)c1ccc(Cl)cc1
EC50 (Hepatitis C virus): 13 to 13.8 µM
CC50 at 72 h [1]: > 182 µM
Ratio CC50/EC50 [2]: >13.2 - 14
IC50 [3]: > 1000 µM
IC50 [4]: > 1000 µM
IC50 [5]: > 1000 µM

Structure (SMILES): O=C(CCNS(=O)(=O)c1ccc(Cl)cc1)N1CCN(CCCNS(=O)(=O)c2ccc(Cl)cc2)CC1
EC50 (Hepatitis C virus): 9.32 µM
EC90 (Hepatitis C virus): 25.9 µM
CC50 at 72 h [1]: 69.1 µM
Ratio CC50/EC50 [2]: 7.4
IC50 [3]: > 1000 µM

IC50 [3]: > 1000 µM
IC50 [4]: > 1000 µM
IC50 [5]: > 1000 µM
Structure (SMILES): O=C(CCNS(=O)(=O)c1ccc(Cl)cc1)N1CCN(C(=O)CCNS(=O)(=O)c2ccc(Cl)cc2)CC1
CC50 at 72 h [1]: > 86.6 µM
